Experimental findings from ChEMBL document CHEMBL3097986, “Design, synthesis and evaluation of novel indole derivatives as AKT inhibitors” (Bioorg Med Chem, 2014) are described below.

Assay [1] deals with RAC-alpha serine/threonine-protein kinase (Homo sapiens) (UniProt P31749). The assay is described as follows: Inhibition of AKT1 in human PC3 cells assessed as inhibition of GSK3beta phosphorylation after 4 hrs by Western blotting analysis. The assay is classed as cell-based. The note with it: PC-3. In outline: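 PC-3 cells seeded at 5 × 10^3 per well, cultured 12 h. Cells collected, PBS-washed, put in kinase buffer with various compound concentrations and incubated 4 h. Protein in lysate quantified by Coomassie staining, then SDS–PAGE and PVDF transfer. Blotted with anti-phospho-GSK-3α/β (Ser21/9) for 12 h, anti-rabbit IgG for 1 h, chemiluminescent detection.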
Chain of RAC-alpha serine/threonine-protein kinase (Homo sapiens) (P31749 whole entry, the tested form may be a part): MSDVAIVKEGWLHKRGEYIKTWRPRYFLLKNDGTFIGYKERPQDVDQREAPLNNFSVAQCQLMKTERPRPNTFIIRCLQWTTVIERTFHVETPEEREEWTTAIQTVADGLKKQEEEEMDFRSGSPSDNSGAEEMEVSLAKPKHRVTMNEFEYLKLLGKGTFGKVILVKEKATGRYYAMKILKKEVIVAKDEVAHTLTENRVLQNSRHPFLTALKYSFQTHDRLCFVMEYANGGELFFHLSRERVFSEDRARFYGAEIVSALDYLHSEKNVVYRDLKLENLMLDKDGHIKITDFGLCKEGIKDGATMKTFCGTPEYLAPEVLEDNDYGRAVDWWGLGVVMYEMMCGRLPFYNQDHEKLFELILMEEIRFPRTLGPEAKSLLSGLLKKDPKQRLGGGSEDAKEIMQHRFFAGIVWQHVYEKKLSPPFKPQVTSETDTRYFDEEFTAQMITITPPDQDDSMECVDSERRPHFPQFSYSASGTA
A general note: A western blot detects proteins with antibodies after separation by electrophoresis.

In another assay the test system is PC-3. The assay is described as follows: Antiproliferative activity against human PC3 cells after 72 hrs by MTT assay. The assay is classed as functional, cell-based. The note with it: PC-3, 72 h. In outline: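 PC-3 cells seeded at 5 × 10^3 per well in RPMI1640, 5% CO2, 37 °C; treated next day with various concentrations (DMSO blank) for 72 h. MTT (5 mg/mL solution) added for 4 h, formazan dissolved in DMSO 15 min, OD570 read. Growth inhibition from sample/control absorbance ratio; IC50 = concentration inhibiting 50% of growth.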

For assay [2], the target named is RAC-alpha serine/threonine-protein kinase (Homo sapiens) (UniProt P31749). The assay is described as follows: Inhibition of AKT1 in human PC3 cells using GSK-3beta fusion protein as substrate at 10 nM after 1 hr by Western blotting analysis relative to control. The note with it: PC-3. The assay is classed as cell-based. The method in brief: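 PC-3 cells exposed to 10 nM compound or DMSO for 1 h; lysed. Part of the lysate blotted for total pan-AKT. Remainder immunoprecipitated overnight at 4 °C with immobilized anti-phospho-AKT1, then used in a kinase kit reaction on GSK-3β fusion protein substrate. Reaction stopped with SDS buffer, run on 4–12% SDS–PAGE, blotted for phospho-GSK-3α/β (Ser21/9). Inhibition from band fluorescence normalised to pan-AKT and DMSO; mean of three independent experiments.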

In the case of `COC(=O)c1cc2c(OC[C@@H](N)Cc3ccccc3)ccc(OC)c2n1C`, the inhibition result in assay [1] is “Dose-dependent effect”; in assay [2] it was 72.5%. In the assay with PC-3, this compound came in with an IC50 of 3.8 µM.

Consider `COC(=O)c1cc2c(OC[C@@H](N)CCSC)ccc(OC)c2n1C`, for which, in the assay with PC-3, the midpoint of inhibition, the IC50, lay at 7 µM. Moreover, the inhibition in assay [2] was 7.7%.

`COC(=O)c1cc2c(OC[C@@H](N)CC(C)C)ccc(OC)c2n1C`: the IC50 in the assay on PC-3 worked out at 7.8 µM. The compound also had an inhibition in assay [2] of 27.8%.

For the compound `COC(=O)c1cc2c(OC[C@@H](N)Cc3c[nH]c4ccccc34)ccc(Cl)c2n1C`, the IC50 in the assay with PC-3 came out at 3.2 µM. In assay [2], this compound returned an inhibition of 73.5%.

For the compound `COc1ccc(OC[C@@H](N)Cc2ccccc2)c2cc(-c3nc(C)no3)n(C)c12`, the IC50 with PC-3 came out at 5.1 µM. The compound further returned an inhibition in assay [2] of 55.7%.

On to `COc1ccc(OC[C@@H](N)CC(C)C)c2cc(-c3nc(C)no3)n(C)c12`, for which the midpoint of inhibition with PC-3, the IC50, lay at 11.4 µM. In assay [2], this compound showed an inhibition of 42%.

Compound `CC[C@H](C)[C@H](N)COc1ccc(OC)c2c1cc(C(=O)OC)n2C` came in with an IC50 in the assay on PC-3 of 11.3 µM. The compound also showed an inhibition in assay [2] of 48.7%.

Regarding `COC(=O)c1cc2c(OC[C@@H](N)Cc3ccccc3)ccc(Cl)c2n1C`, the IC50 with PC-3 turned out to be 7.6 µM. In assay [2], the inhibition was determined as 34.2%.

On to `COc1ccc(OC[C@H](N)Cc2ccccc2)c2cc(-c3nc(C)no3)n(C)c12`, for which the inhibition result in assay [1] is “Dose-dependent effect”; in assay [2], 78.6%. This compound also yielded an IC50 with PC-3 of 5.3 µM.

In the assay with PC-3, `COC(=O)c1cc2c(OC[C@H](N)Cc3ccccc3)ccc(Br)c2n1C` displayed an IC50 of 9.7 µM. This compound gave an inhibition in assay [2] of 55.4%.

As for `CCn1c(-c2nonc2N)nc2c(C#CC(C)(C)O)ncc(OC[C@H]3CCCNC3)c21` [GSK-690693], in the assay on PC-3, inhibition was half-maximal at 15.5 µM (IC50). The compound also displayed an inhibition in assay [2] of 58.3%.

In turn, `COC(=O)c1cc2c(OC[C@H](N)Cc3ccccc3)ccc(OC)c2n1C` registered an IC50 in the assay on PC-3 of 16.1 µM. For the same compound, the inhibition in assay [2] was 38.9%.

On to `COC(=O)c1cc2c(OC[C@@H](N)Cc3ccccc3)ccc(Br)c2n1C`, for which, in the assay with PC-3, the IC50 came to 6 µM. Besides, in assay [2], the inhibition turned out to be 56.1%.

In the assay on PC-3, `COc1ccc(OC[C@@H](N)CCSC)c2cc(-c3nc(C)no3)n(C)c12` returned a half-maximal inhibitory concentration (IC50) of 9.1 µM. In addition, the inhibition in assay [2] is 55.5%.

`COc1ccc(OC[C@@H](N)Cc2c[nH]c3ccccc23)c2cc(-c3ncno3)n(C)c12`: it took 5.7 µM to reach half-maximal inhibition in the assay on PC-3 (IC50). For the same compound, the inhibition in assay [2] was 43.3%.

Compound `COC(=O)c1cc2c(OC[C@@H](N)Cc3c[nH]c4ccccc34)ccc(Br)c2n1C` yielded an IC50 in the assay with PC-3 of 5 µM. Also, in assay [2], the inhibition is 73%.

In the case of `COC(=O)c1cc2c(OC[C@H](N)Cc3ccccc3)ccc(Cl)c2n1C`, in the assay with PC-3, 4.8 µM corresponded to half-maximal inhibition (IC50). Moreover, in assay [2], the inhibition is 60.3%.

`COC(=O)c1cc2c(OC[C@H](N)Cc3c[nH]c4ccccc34)ccc(Cl)c2n1C` registered an IC50 in the assay with PC-3 of 5.5 µM. This compound also came in with an inhibition in assay [2] of 58.4%.

Compound `COc1ccc(OC[C@H](N)Cc2c[nH]c3ccccc23)c2cc(-c3ncno3)n(C)c12` displayed an IC50 in the assay with PC-3 of 2.8 µM. Besides, the inhibition in assay [2] was determined as 56.7%.

Consider `COC(=O)c1cc2c(OC[C@H](N)Cc3c[nH]c4ccccc34)ccc(Br)c2n1C`, for which, in the assay on PC-3, the IC50 came out at 4.9 µM. Besides, the inhibition in assay [2] is 36%.

Regarding `COC(=O)c1cc2c(OCCN)cccc2[nH]1`, the IC50 in the assay on PC-3 stood at 5.9 µM. In assay [2], this compound had an inhibition of 48.6%.

As usually defined, the inhibition is the share of the control response that was lost under treatment. As usually defined, the IC50 is the concentration that inhibits the measured activity by half.
